The record followed here is ChEMBL document CHEMBL4138308, “Simultaneous Targeting of RGD-Integrins and Dual Murine Double Minute Proteins in Glioblastoma Multiforme” (J Med Chem, 2018).

One assay deals with Integrin alpha-5/beta-1 (Homo sapiens, UniProt P05556+P08648). Nature of the assay: Inhibition of fibronectin binding to soluble alpha5beta1 integrin (unknown origin) after 1 hr by ELISA. The assay is classed as protein-complex assay.
Another assay has as its target Integrin alpha-V/beta-3 (Homo sapiens, UniProt P05106+P06756). In words: Inhibition of vitronectin binding to human alphaVbeta3 integrin after 1 hr by ELISA. It is filed as protein-complex assay. Put shortly: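 Plates coated overnight at 4 °C with vitronectin 1.0 μg/mL in carbonate buffer pH 9.6, blocked 1 h with TSB (Ca2+, Mg2+, Mn2+, 1% BSA). Soluble human αvβ3 (final 1.0 μg/mL) with inhibitor (final 0.128–400 nM) 1 h at room temperature; detection by anti-CD51/61 then peroxidase secondary, absorbance 405 nm. Duplicates; IC50 from curve inflection point; internal standard per plate.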
(In general: ELISA stands for enzyme-linked immunosorbent assay.)

Assay [1] addresses T1, E3 ubiquitin-protein ligase Mdm2 (Homo sapiens, UniProt Q00987). In words: Displacement of p53 from MDM2 in human U87MG cells incubated for 10 mins by sandwich ELISA method. The assay is classed as cell-based.
Target sequence in this assay (Q00987 whole entry): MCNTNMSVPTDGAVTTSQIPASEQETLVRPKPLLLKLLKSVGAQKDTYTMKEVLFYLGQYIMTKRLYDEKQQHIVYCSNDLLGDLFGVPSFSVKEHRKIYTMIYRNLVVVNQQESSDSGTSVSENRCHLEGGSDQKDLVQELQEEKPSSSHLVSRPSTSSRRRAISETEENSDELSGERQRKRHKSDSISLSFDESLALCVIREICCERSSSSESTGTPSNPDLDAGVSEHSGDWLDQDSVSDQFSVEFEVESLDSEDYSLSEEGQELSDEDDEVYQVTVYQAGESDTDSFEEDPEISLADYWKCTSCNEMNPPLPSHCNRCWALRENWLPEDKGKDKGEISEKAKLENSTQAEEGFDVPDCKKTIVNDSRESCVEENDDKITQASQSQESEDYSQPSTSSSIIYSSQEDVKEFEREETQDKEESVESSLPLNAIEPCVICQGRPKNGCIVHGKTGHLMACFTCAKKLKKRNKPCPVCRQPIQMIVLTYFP
Assay [2] has as its target T1, E3 ubiquitin-protein ligase Mdm2. Nature of the assay: Displacement of p53 from MDM2 in human U87MG cells at 100 uM incubated for 10 mins by sandwich ELISA method relative to control. It is filed as cell-based. Put shortly:
(§1)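 Native complexes in cell lysates (U87MG for p53/MDM2; SHSY-5Y for p53/MDM4). Compound incubated with lysate 10 min at room temperature, then 90 min in wells precoated with anti-MDM2 or anti-MDM4; blocked with 1% BSA, anti-p53 (1:250) 90 min, HRP secondary 60 min, TMB read at 450 nm. Blanks lacked anti-p53. Mean of three determinations.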
Target sequence in this assay (Q00987 whole entry, looked up): as the sequence (Q00987 whole entry) above

In assay [3] the target is T2, Protein Mdm4 (Homo sapiens) (UniProt O15151).
T2 sequence (whole entry): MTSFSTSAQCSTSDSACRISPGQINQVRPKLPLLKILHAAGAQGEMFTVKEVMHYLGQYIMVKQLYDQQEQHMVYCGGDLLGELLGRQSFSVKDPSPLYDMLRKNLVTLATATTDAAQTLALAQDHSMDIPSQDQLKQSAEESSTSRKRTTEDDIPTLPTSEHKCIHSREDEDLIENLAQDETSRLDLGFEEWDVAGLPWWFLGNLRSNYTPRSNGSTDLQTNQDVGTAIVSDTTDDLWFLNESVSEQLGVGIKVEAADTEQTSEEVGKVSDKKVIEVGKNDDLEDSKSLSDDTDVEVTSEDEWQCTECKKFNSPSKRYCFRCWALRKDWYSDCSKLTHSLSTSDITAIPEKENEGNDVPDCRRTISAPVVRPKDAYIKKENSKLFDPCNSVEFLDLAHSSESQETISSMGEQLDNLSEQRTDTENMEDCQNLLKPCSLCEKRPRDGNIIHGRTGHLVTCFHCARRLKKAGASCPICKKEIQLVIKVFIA
In words: Displacement of p53 from MDM4 in human SHSY-5Y cells at 100 uM incubated for 10 mins by sandwich ELISA method relative to control. The assay is classed as cell-based. A digest of the protocol:
as §1

The test system of assay [4] is U-87 MG. In words: Antiproliferative activity against human U87MG cells at 100 nM after 72 hrs by MTS assay. The assay is classed as functional, cell-based. The conditions noted are these: U-87MG ATCC. Put shortly:
(§2)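 Cells seeded ~5000 cells/cm2, after 24 h medium replaced with compound in DMSO (DMSO 1% v/v in controls), alone or in combination at 100 nM each, or concentration series (U87MG 1–100 nM). 72 h exposure; proliferation read by MTS, expressed as % of DMSO control (mean ± SEM, N = 3); IC50 from sigmoid dose–response fit.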
(Tetrazolium assays rely on reduction of a dye to a coloured formazan, in cell work by metabolically active cells.)

The test system of assay [5] is U-87 MG. In words: Antiproliferative activity against human U87MG cells at 100 nM after 72 hrs in presence of MDM2 inhibitor nutlin-3 by MTS assay. It is filed as functional, cell-based. Particulars: U-87MG ATCC. Put shortly: as §2
Assay [6] deals with U-87 MG. Nature of the assay: Antiproliferative activity against human U87MG cells at 100 nM after 72 hrs in presence of MDM2 inhibitor nutlin-3 and MDM4 inhibitor SJ-1722550 by MTS assay. The assay is classed as functional, cell-based. Particulars: U-87MG ATCC. A digest of the protocol: as §2
Assay [7] deals with U-87 MG. In words: Anti-invasive activity in human U87MG cells at 10 uM after 24 hrs by transwell assay. The assay is classed as functional. The conditions noted are these: U-87MG ATCC. Put shortly:
(§3)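 U87MG cells suspended in serum-free medium (60,000 cells), treated at 10 μM (each agent at 10 μM when combined), placed in upper chamber of Matrigel-coated (0.32 mg/mL) transwell; lower chamber RPMI with 10% FBS. Invasion 24 h at 37 °C; cells on lower membrane surface fixed with p-formaldehyde, crystal violet stained, counted in five random fields per filter. Mean ± SEM vs DMSO control.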

For assay [8], the system named is U-87 MG. Nature of the assay: Anti-invasive activity in human U87MG cells at 10 uM after 24 hrs in presence of MDM2 inhibitor nutlin-3 and MDM4 inhibitor SJ-1722550 by transwell assay. The conditions noted are these: U-87MG ATCC. It is filed as functional, cell-based. A digest of the protocol: as §3
In another assay the target is T3, Protein Mdm4 (Homo sapiens, UniProt O15151).
T3 sequence (O15151 whole entry): T2 sequence (whole entry)
Nature of the assay: Displacement of p53 from MDM4 in human SHSY-5Y cells incubated for 10 mins by sandwich ELISA method. The assay is classed as cell-based.

The target of assay [9] is T2, Protein Mdm4 (Homo sapiens). In words: Inhibition of MDM4 in human U87MG cells assessed as increase in p53 accumulation at 100 nM after 24 hrs in presence of MDM2 inhibitor nutlin-3 by Western blot method. The assay is classed as cell-based. Put shortly: (§4)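 U87MG cells treated 24 h with agents at 100 nM, alone or combined; 40 μg lysate protein resolved by SDS-PAGE, immunoblotted for p53 with GAPDH loading control; bands quantified by densitometry as % of DMSO control (mean ± SEM, N = 3).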
(A western blot detects proteins with antibodies after separation by electrophoresis.)

The target is the same in assay [10]. Nature of the assay: Inhibition of MDM4 in human U87MG cells assessed as increase in p53 accumulation at 100 nM after 24 hrs in presence of MDM2 inhibitor nutlin-3 and alphaVbeta3 inhibitor cilengitide by Western blot method. It is filed as cell-based. Put shortly:
as §4

The target is the same in assay [11]. Nature of the assay: Inhibition of MDM4 in human U87MG cells assessed as increase in MDM2 mRNA expression at 100 nM after 8 hrs in presence of MDM2 inhibitor nutlin-3 by RT-PCR method. The assay is classed as cell-based. Put shortly: (§5)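 U87MG cells exposed to agents at 100 nM, alone or combined, for 8 or 24 h; total RNA extracted, cDNA made from 500 ng RNA, MDM2, PUMA and p21 transcripts quantified by real-time PCR. Data as % of DMSO control, mean ± SEM, N = 3.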

For assay [12] the target is unchanged. Nature of the assay: Inhibition of MDM4 in human U87MG cells assessed as increase in MDM2 mRNA expression at 100 nM after 8 hrs in presence of MDM2 inhibitor nutlin-3 and alphaVbeta3 inhibitor cilengitide by RT-PCR method. It is filed as cell-based. A digest of the protocol:
as §5

Assay [13] shares this target. Nature of the assay: Inhibition of MDM4 in human U87MG cells assessed as increase in PUMA mRNA expression at 100 nM after 24 hrs by RT-PCR method. The assay is classed as cell-based. Put shortly: as §5
Assay [14] shares this target. Nature of the assay: Inhibition of MDM4 in human U87MG cells assessed as increase in PUMA mRNA expression at 100 nM after 24 hrs in presence of MDM2 inhibitor nutlin-3 by RT-PCR method. It is filed as cell-based. A digest of the protocol: as §5
The target is the same in assay [15]. In words: Inhibition of MDM4 in human U87MG cells assessed as increase in PUMA mRNA expression at 100 nM after 24 hrs in presence of alphaVbeta3 inhibitor cilengitide by RT-PCR method. It is filed as cell-based. A digest of the protocol: as §5
The target is the same in assay [16]. In words: Inhibition of MDM4 in human U87MG cells assessed as increase in p21 mRNA expression at 100 nM after 24 hrs by RT-PCR method. The assay is classed as cell-based. Put shortly: as §5
The test system of assay [17] is U-87 MG. In words: Antiproliferative activity against human U87MG cells at 100 nM after 72 hrs in presence of alphaVbeta3 inhibitor cilengitide and MDM2 inhibitor nutlin-3 by MTS assay. The assay is classed as functional, cell-based. The conditions noted are these: U-87MG ATCC. A digest of the protocol: as §2
For assay [18], the system named is U-87 MG. In words: Anti-invasive activity in human U87MG cells at 10 uM after 24 hrs in presence of MDM2 inhibitor nutlin-3 and alphaVbeta3 inhibitor cilengitide by transwell assay. The assay is classed as functional, cell-based. Particulars: U-87MG ATCC. Put shortly: as §3
A further assay addresses MDM4 (Homo sapiens) (UniProt O15151). In words: Inhibition of MDM4 in human U87MG cells assessed as increase in PUMA mRNA expression at 100 nM after 24 hrs in presence of MDM2 inhibitor nutlin-3 and alphaVbeta3 inhibitor cilengitide by RT-PCR method.
Assay [19] deals with U-87 MG. In words: Antiproliferative activity against human U87MG cells at 100 nM after 72 hrs in presence of alphaVbeta3 inhibitor cilengitide by MTS assay. The assay is classed as functional, cell-based. Particulars: U-87MG ATCC. A digest of the protocol:
as §2

The test system of assay [20] is U-87 MG. In words: Antiproliferative activity against human U87MG cells at 100 nM after 72 hrs in presence of alphaVbeta3 inhibitor cilengitide and MDM4 inhibitor SJ-1722550 by MTS assay. It is filed as functional, cell-based. The conditions noted are these: U-87MG ATCC. A digest of the protocol: as §2
Assay [21] has as its system U-87 MG. Nature of the assay: Anti-invasive activity in human U87MG cells at 10 uM after 24 hrs in presence of MDM4 inhibitor SJ-1722550 and alphaVbeta3 inhibitor cilengitide by transwell assay. The assay is classed as functional, cell-based. The conditions noted are these: U-87MG ATCC. Put shortly: as §3

Calls of active or inactive are those of the source. No cut-off for these calls is given here.

A word on the IC50: it is the midpoint of a concentration-inhibition curve. Low values mean higher potency, high ones lower potency. As usually defined, the inhibition is the share of the control response that was lost under treatment.

Chain of Integrin alpha-V/beta-3 (P05106 27-788 limits assumed): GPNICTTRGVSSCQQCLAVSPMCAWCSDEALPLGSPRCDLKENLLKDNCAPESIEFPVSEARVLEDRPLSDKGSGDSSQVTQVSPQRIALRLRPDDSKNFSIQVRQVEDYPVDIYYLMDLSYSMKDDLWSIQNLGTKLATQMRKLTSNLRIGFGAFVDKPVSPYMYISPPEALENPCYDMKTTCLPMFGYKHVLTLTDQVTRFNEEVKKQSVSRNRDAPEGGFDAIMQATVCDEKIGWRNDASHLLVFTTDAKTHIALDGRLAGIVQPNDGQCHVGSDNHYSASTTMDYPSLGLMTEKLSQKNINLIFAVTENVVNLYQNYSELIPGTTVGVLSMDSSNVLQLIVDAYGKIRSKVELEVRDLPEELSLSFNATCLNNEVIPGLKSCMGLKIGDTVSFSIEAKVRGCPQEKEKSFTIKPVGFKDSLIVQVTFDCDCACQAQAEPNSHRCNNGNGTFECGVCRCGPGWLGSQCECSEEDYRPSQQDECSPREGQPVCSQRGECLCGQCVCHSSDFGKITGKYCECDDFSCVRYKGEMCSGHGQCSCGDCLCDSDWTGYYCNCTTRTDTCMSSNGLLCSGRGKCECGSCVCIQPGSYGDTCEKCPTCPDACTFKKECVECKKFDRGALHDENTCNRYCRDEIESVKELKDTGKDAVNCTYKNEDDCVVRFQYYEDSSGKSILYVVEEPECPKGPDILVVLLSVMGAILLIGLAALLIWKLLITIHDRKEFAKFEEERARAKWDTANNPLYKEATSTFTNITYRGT
Chain of Integrin alpha-V/beta-3 (P06756 31-889 limits assumed): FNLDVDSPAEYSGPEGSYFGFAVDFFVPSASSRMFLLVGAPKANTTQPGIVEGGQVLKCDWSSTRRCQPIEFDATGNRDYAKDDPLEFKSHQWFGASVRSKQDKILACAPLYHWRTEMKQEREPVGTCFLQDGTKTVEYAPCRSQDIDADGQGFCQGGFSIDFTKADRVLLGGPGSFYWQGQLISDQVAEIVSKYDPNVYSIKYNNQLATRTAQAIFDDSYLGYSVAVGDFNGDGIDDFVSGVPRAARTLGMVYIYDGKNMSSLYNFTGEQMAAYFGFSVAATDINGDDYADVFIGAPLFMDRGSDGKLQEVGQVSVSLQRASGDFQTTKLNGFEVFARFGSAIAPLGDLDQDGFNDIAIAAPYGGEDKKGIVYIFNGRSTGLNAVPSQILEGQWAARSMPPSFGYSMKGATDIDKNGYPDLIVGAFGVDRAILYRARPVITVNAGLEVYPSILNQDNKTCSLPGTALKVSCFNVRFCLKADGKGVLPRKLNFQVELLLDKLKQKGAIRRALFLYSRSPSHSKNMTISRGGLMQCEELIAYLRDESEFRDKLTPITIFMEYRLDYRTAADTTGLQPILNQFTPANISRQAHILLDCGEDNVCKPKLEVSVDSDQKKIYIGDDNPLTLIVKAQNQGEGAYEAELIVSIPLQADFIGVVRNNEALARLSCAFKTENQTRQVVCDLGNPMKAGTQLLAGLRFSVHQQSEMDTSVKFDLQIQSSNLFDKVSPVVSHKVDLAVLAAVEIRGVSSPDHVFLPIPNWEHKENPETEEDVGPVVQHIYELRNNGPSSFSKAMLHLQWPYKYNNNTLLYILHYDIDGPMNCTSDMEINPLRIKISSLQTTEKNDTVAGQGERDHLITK
Chain of Integrin alpha-V/beta-3 (P06756 891-1048 limits assumed): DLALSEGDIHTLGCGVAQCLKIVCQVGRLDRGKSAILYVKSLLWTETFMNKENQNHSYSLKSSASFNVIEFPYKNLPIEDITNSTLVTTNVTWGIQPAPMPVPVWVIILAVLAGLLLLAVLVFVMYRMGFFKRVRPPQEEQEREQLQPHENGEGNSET
Chain of Integrin alpha-5/beta-1 (P05556 21-798 limits assumed): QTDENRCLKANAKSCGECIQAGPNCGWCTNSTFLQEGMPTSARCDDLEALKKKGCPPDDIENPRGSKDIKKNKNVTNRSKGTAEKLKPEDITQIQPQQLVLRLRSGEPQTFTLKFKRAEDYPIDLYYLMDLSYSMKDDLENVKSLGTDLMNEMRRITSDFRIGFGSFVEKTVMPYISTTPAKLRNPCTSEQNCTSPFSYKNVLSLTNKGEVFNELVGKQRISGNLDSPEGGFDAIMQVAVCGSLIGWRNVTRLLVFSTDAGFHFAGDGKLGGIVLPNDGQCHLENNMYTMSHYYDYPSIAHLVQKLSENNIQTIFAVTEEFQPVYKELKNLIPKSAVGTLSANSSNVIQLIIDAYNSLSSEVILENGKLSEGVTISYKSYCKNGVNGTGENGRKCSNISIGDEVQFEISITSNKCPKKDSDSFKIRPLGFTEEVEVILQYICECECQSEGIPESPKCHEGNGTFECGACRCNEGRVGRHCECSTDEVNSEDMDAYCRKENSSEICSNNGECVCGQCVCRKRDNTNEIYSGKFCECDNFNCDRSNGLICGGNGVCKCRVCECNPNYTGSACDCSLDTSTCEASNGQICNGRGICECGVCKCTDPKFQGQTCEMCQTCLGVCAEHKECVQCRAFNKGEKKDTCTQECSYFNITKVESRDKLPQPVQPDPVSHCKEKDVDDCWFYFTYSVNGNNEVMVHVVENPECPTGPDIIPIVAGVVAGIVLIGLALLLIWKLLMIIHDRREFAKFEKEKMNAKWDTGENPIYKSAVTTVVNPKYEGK
Chain of Integrin alpha-5/beta-1 (P08648 42-894 limits assumed): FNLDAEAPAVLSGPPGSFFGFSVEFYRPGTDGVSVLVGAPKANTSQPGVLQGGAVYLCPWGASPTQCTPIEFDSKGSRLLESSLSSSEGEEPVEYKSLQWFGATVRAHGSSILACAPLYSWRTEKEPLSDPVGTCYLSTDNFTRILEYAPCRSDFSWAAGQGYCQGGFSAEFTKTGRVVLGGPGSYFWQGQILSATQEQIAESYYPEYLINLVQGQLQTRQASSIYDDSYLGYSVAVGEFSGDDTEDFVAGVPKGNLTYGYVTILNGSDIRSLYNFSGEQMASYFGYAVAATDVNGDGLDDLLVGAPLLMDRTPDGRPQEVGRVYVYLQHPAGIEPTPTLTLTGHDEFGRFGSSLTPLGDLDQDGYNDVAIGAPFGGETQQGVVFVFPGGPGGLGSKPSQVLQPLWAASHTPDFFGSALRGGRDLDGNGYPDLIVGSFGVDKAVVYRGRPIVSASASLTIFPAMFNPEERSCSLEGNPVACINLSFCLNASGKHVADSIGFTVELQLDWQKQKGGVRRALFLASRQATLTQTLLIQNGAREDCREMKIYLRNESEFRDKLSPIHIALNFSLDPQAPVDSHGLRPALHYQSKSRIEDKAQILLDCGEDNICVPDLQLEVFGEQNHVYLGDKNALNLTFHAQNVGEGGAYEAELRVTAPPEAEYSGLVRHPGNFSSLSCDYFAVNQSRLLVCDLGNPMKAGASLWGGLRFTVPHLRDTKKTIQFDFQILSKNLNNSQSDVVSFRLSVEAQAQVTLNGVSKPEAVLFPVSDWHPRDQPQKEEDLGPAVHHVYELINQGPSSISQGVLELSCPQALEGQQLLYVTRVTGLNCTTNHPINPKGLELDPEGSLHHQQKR
Chain of Integrin alpha-5/beta-1 (P08648 895-1049 limits assumed): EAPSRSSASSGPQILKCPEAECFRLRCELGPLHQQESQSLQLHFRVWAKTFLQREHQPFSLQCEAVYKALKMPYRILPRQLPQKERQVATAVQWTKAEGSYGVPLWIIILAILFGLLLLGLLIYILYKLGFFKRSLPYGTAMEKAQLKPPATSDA

For the molecule `N=C(N)Nc1cccc(C(=O)NCC(=O)N[C@@H](CC(=O)O)C(=O)NCC(c2ccccc2)c2ccccc2)c1`, the IC50 at Integrin alpha-5/beta-1 was 22 nM; at Integrin alpha-V/beta-3 it was 0.91 nM; in [1], greater than 1000 nM.
Turning to `CC(C)[C@H]1C(=O)N[C@@H](CCCNC(=N)N)C(=O)NCC(=O)N[C@@H](CC(=O)O)C(=O)N[C@H](Cc2ccccc2)C(=O)N1C`, the inhibition in assay [2] is 14.1%; in [3], 2.6%. In addition, in the assay with U-87 MG [4], the result was inactive. Also, the result in the assay with U-87 MG [5], in the assay on U-87 MG [6], with U-87 MG [7] and with U-87 MG [8] was Active.
For the molecule `N=C(N)Nc1cccc(C(=O)NCC(=O)N[C@@H](CC(=O)O)C(=O)NCc2ccc(Cl)cc2)c1`, the figures for the IC50 at Integrin alpha-5/beta-1 and at Integrin alpha-V/beta-3 were 48 nM and 1.3 nM, respectively.
On to `N=C(N)Nc1cccc(C(=O)NCC(=O)N[C@@H](CC(=O)O)C(=O)NCc2cccc(-c3ccccc3)c2)c1`, for which the IC50 at Integrin alpha-5/beta-1 is 18 nM; at Integrin alpha-V/beta-3, 1.2 nM; at Protein Mdm4, greater than 1000 nM.
Take `CCOc1cc(/C=C2\C(=O)N(c3ccccc3)N=C2C)cc(Cl)c1OCC(=O)OC`: the inhibition result in assay [9], in assay [10], in assay [11], in [12], in assay [13] and in assay [14] was “Active” throughout. Besides, the inhibition entry (in [15]; in assay [16]; on MDM4 (Homo sapiens)) was “Active” each time. Besides, in the assay on U-87 MG [4], the result was inactive. Also, the outcome in the assay on U-87 MG [17] and in the assay with U-87 MG [18] was Active.
`N=C(N)Nc1cccc(C(=O)NCC(=O)N[C@@H](CC(=O)O)C(=O)Nc2cccc3ccccc23)c1`: the IC50 was determined as 22 nM at Integrin alpha-5/beta-1 and 4.5 nM on Integrin alpha-V/beta-3.
Regarding `C[C@@H](NC(=O)[C@H](CC(=O)O)NC(=O)CNC(=O)c1cccc(NC(=N)N)c1)c1ccccc1`, the IC50 at Integrin alpha-5/beta-1 was 45 nM; at Integrin alpha-V/beta-3 it was 1.6 nM.
For the molecule `COc1ccc(C2=N[C@H](c3ccc(Cl)cc3)[C@H](c3ccc(Cl)cc3)N2C(=O)N2CCNC(=O)C2)c(OC(C)C)c1`, the outcome in the assay with U-87 MG [4] and with U-87 MG [7] was inactive. Moreover, the outcome in the assay on U-87 MG [19], in the assay with U-87 MG [20] and in the assay with U-87 MG [21] was Active.
